A short description of series [1]: folding enthalpy; higher = less favourable; fluorescence melt of hairpins on a sequencing array, two-state fit. To be noted: sodium 0.088 M. In a few lines: (§1)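 Hairpins were imaged by Cy3 fluorescence on a sequenced MiSeq flow cell with annealed Cy3 and quencher oligos, in 50 mM Na-HEPES pH 8.0, 25 mM NaCl, in 2.5 °C steps up to 60 °C. Bootstrapped two-state fits of normalised signals gave melting temperature and folding enthalpy. Four replicates were combined by inverse variance, and fitted temperatures were raised by 9.35 °C to match UV melts.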

The nature of series [2]: melting temperature; fluorescence melt of hairpins on a sequencing array, two-state fit, raised by 9.35 °C to match UV melts. To be noted: sodium 0.088 M. In a few lines:
as §1

Turning to GCTTTGCGAAAGCACCGC ((..(((....)))..)), in series [1], the folding enthalpy is -12.4 kcal/mol. The Tm in series [2] is 39.2 °C.
Taken in the same sequence, the figures for GCTTTGCGAAAGCGCAGC (((..((....))..))) were -11.8 kcal/mol and 38.7 °C.
For GCTTTGCGAAAGCTACGC ((.(.((....)).).)) the same measures were -13.2 kcal/mol and 45.4 °C.
For the sequence GCTTTGGGAAACTGAAGC ((((..(....)..)))), the folding enthalpy in series [1] is -31.6 kcal/mol. Besides, the Tm in series [2] stood at 35.2 °C.
For GCTTTTGGAAACAAAAGC (((((((....))))))) the same measures were -42.2 kcal/mol and 61.5 °C.
As for GCTTTTGGAAACAGAAGC ((((.((....)).)))), the folding enthalpy in series [1] is -25.1 kcal/mol. Further, the Tm in series [2] was found to be 41.4 °C.
For the sequence GGAAAAACGAAAGTTTCC (((..(((....)))))), in series [1], the folding enthalpy was -14.9 kcal/mol. Further, the Tm in series [2] worked out at 35.6 °C.
In the case of GGAAACGAAAGTTACTCC ((((((....)))..))), the folding enthalpy in series [1] was -10.2 kcal/mol. Further, the Tm in series [2] stood at 22.8 °C.
GGAAACGAAAGTTCGTCC ((((((....)))..))): the folding enthalpy in series [1] was -13 kcal/mol. The Tm in series [2] was found to be 24.8 °C.
Taken in the same sequence, the figures for GGAAACGAAAGTTGTCC ((((((....))).))) were -18.2 kcal/mol and 31.5 °C.
Taken in the same sequence, the figures for GGAAACGGAAACGTTTCC (((((((....))))))) were -45.5 kcal/mol and 64.8 °C.
For GGAAAGGGAAACCTCTCC (((.(((....))).))), the folding enthalpy in series [1] was -14.8 kcal/mol. For the same sequence, in series [2], the Tm came to 33 °C.
Taken in the same sequence, the figures for GGAAAGGGAAACCTTCCC ((.((((....)))).)) were -19.3 kcal/mol and 33.3 °C.
For GGAAAGGGAAACCTTTCC (((((((....))))))) the same measures were -41.9 kcal/mol and 55.8 °C.
For GGAAATGAAAATTTCC ((((((....)))))) the same measures were -29.2 kcal/mol and 48.8 °C.
With GGAACACGAAAGTGGTCC (((.(((....))).))), the folding enthalpy in series [1] was -31.7 kcal/mol. Further, the Tm in series [2] was found to be 60.7 °C.
For GGAACAGGAAACCGTTCC (((((.(....).))))) the same measures were -31.7 kcal/mol and 45.5 °C.
Consider GGAACAGGAAACTGTCCC ((.((((....)))).)), for which, in series [1], the folding enthalpy was -23.1 kcal/mol. In series [2], the Tm is 39.9 °C.
For GGAACAGGAAACTGTTTC (.(((((....))))).) the same measures were -31.7 kcal/mol and 44.4 °C.
Taken in the same sequence, the figures for GGAACCACGAAAGTGTCC (((..(((....)))))) were -11.2 kcal/mol and 28.1 °C.
In the case of GGAACCCGAAAGGGATCC (((.(((....))).))), the folding enthalpy in series [1] is -28 kcal/mol. The Tm in series [2] was 54.5 °C.
For GGAACCCGAAAGGGCTCC (((.(((....))).))) the same measures were -32.4 kcal/mol and 54.5 °C.
Taken in the same sequence, the figures for GGAACCGAAAGGTCCTCC ((((((....)))..))) were -17.5 kcal/mol and 50.2 °C.
Taken in the same sequence, the figures for GGAACCGAAAGGTCTTCC ((((((....)))..))) were -20.3 kcal/mol and 38.7 °C.
GGAACCGAAAGGTTATCC ((((((....)))..))): the folding enthalpy in series [1] is -11.8 kcal/mol. In addition, in series [2], the Tm is 35.9 °C.
Turning to GGAACCGAAAGGTTGTCC ((((((....)))..))), the folding enthalpy in series [1] is -11.5 kcal/mol. The Tm in series [2] turned out to be 36.1 °C.
Taken in the same sequence, the figures for GGAACCGAAAGGTTTTCC ((((((....)))..))) were -12.6 kcal/mol and 35.6 °C.
Regarding GGAACCGCGAAAGCGTCC (((..(((....)))))), in series [1], the folding enthalpy was -7.7 kcal/mol. In addition, in series [2], the Tm was found to be 26.3 °C.
For GGAACCGGAAACAGTTCC (((((.(....).))))) the same measures were -28.4 kcal/mol and 40 °C.
Taken in the same sequence, the figures for GGAACCGGAAACGGCTCC (((.(((....))).))) were -28.5 kcal/mol and 50 °C.
Take GGAACGAAAGTTCC (((((....))))): in series [1], the folding enthalpy is -33.3 kcal/mol. The Tm in series [2] was 64.3 °C.
Taken in the same sequence, the figures for GGAACGCGAAAGCGATCC (((.(((....))).))) were -27.4 kcal/mol and 59 °C.
Taken in the same sequence, the figures for GGAACGGGAAACCGTCCC ((.((((....)))).)) were -18.5 kcal/mol and 48.2 °C.
For GGAACGTCGAAAGACTCC (((..(((....)))))) the same measures were -11.7 kcal/mol and 32.1 °C.
For GGAACTGGAAACAATTCC ((((.((....)).)))), the folding enthalpy in series [1] was -13.1 kcal/mol. In series [2], the Tm is 28.4 °C.
For GGAACTGGAAACAGTCCC ((.((((....)))).)) the same measures were -25.4 kcal/mol and 40 °C.
